Data taken from ChEMBL document CHEMBL4007396, “New diphenylmethane derivatives as peroxisome proliferator-activated receptor alpha/gamma dual agonists endowed with anti-proliferative effects and mitochondrial activity” (Eur J Med Chem, 2017).
The source made the active and inactive calls. No cut-off for these calls is given here.

What was measured:
[1] = molecular target: T1, Bile acid receptor (Homo sapiens) (UniProt Q96RI1); experiment: Agonist activity at GAL4-fused human FXR LBD expressed in human HepG2 cells up to 2 uM after 20 hrs by luciferase reporter gene assay; format: cell-based
T1 sequence (whole entry): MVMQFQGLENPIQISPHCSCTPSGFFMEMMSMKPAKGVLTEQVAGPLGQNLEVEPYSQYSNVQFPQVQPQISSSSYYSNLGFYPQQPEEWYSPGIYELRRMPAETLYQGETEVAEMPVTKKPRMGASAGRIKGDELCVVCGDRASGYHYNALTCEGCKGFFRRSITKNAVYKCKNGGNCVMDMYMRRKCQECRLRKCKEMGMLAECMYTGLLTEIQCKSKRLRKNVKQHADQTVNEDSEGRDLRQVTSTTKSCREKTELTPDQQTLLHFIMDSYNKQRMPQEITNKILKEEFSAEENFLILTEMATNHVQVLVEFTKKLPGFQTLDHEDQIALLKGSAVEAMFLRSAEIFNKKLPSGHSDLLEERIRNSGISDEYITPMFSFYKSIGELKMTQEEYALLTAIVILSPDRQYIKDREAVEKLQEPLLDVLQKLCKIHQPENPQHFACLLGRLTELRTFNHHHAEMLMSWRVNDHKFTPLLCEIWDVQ
Outline: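 HepG2 in MEM/10% FBS, calcium-phosphate co-transfection 24 h after seeding with GAL4-FXR-LBD (30 ng), pGAL5TKpGL3 luciferase reporter (100 ng) and pCMVβgal (250 ng); 4 h later, 20 h ligand exposure in triplicate. Luciferase normalized to β-galactosidase (ONPG); efficacy as % of maximal fold induction of chenodeoxycholic acid reference; tested up to 2 μM.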

[2] = molecular target: T2, Peroxisome proliferator-activated receptor delta (Homo sapiens, UniProt Q03181); experiment: Binding affinity to PPARdelta (unknown origin) assessed as thermodynamic dissociation constant by SPR assay
T2 sequence (Q03181 whole entry): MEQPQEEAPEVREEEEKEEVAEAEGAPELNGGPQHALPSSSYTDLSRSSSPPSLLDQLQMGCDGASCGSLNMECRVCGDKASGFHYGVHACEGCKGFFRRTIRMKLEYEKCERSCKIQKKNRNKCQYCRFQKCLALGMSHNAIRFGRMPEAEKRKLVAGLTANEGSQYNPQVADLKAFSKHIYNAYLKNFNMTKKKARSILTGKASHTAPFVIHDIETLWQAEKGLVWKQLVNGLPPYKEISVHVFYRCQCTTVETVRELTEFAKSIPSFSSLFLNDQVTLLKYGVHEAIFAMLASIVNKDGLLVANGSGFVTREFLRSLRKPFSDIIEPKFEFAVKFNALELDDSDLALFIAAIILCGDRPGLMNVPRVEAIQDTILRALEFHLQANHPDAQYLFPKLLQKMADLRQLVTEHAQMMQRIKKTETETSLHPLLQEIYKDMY

HEK-293T = experiment: Effect on p21waf1/cip1 protein expression in HEK293T cells at 10 uM after 48 hrs by Western blot method; format: cell-based; conditions: human
Outline: (§1)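 HT-29 or HEK293T cells in DMEM/10% FBS treated 48 h with 10 μM compound (DMSO vehicle, final below 0.1%). RIPA lysates (with protease inhibitors), 80 μg protein per lane immunoblotted for p21waf1/cip1 with β-actin loading control; densitometric p21/β-actin ratio, mean ± SD of at least three independent experiments.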

[3] = molecular target: T3, Peroxisome proliferator-activated receptor gamma (Homo sapiens) (UniProt P37231); experiment: Agonist activity at PPARgamma in human HT-29 cells assessed as upregulation of p21waf1/cip1 protein expression at 10 uM after 48 hrs by Western blot method; format: cell-based; outline: as §1
T3 sequence (whole entry): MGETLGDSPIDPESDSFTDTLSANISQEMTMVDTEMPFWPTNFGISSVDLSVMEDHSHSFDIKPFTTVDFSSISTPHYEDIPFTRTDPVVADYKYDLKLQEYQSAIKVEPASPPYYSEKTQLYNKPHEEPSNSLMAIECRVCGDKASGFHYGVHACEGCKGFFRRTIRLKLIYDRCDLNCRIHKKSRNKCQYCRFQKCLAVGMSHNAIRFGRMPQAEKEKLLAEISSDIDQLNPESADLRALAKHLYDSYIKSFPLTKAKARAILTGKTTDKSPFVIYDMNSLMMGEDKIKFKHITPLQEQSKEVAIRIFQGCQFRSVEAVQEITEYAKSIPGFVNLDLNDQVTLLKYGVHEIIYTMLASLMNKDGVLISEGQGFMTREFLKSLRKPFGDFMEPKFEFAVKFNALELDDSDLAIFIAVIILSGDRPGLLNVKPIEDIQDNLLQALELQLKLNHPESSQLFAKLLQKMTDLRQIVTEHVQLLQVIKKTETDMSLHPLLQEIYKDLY

[4] = molecular target: T4, Peroxisome proliferator-activated receptor alpha (Homo sapiens, UniProt Q07869); experiment: Binding affinity to PPARalpha (unknown origin) assessed as kinetic dissociation constant by SPR assay
T4 sequence (Q07869 whole entry): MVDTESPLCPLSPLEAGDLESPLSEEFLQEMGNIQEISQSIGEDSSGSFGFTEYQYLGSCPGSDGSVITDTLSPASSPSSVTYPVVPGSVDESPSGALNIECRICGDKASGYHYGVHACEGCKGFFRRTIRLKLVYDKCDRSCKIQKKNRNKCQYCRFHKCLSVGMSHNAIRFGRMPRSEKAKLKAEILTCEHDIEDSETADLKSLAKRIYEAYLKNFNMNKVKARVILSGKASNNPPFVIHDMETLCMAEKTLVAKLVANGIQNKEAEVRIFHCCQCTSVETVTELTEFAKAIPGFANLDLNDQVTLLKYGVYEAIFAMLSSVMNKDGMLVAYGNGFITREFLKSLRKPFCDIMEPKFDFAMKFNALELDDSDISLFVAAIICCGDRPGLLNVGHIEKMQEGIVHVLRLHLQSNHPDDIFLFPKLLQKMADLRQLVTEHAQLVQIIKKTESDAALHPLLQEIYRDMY

[5] = molecular target: T5, Peroxisome proliferator-activated receptor gamma (Homo sapiens, UniProt P37231); experiment: Transactivation of GAL4-fused human PPARgamma LBD expressed in human HepG2 cells after 20 hrs by luciferase reporter gene assay; format: cell-based
T5 sequence (P37231 whole entry): T3 sequence (whole entry)

[6] = molecular target: T6, Peroxisome proliferator-activated receptor alpha (Homo sapiens) (UniProt Q07869); experiment: Agonist activity at PPARalpha assessed as induction of positive regulatory loop based receptor transcriptional activation by measuring upregulation of PPARalpha mRNA level in human HepG2 cells at 1 uM after 24 hrs by RT-PCR method; format: cell-based
T6 sequence (whole entry): T4 sequence (Q07869 whole entry)
Outline: (§2)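 Serum-free HepG2 exposed 24 h to 1 μM test agent (Wy-14,643 reference at 50 μM). RNA extracted from 1x10⁶ cells; TaqMan real-time RT-PCR for CAC, CPT1 or PPARα, normalized to β-actin. Mean ± SD of three independent duplicate experiments; one-way ANOVA with Bonferroni test.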

[7] = molecular target: T6, Peroxisome proliferator-activated receptor alpha (Homo sapiens); experiment: Agonist activity at PPARalpha in human HepG2 cells assessed as increase in CAC mRNA level at 1 uM after 24 hrs by RT-PCR method; format: cell-based; outline: as §2
[8] = molecular target: T5, Peroxisome proliferator-activated receptor gamma; experiment: Binding affinity to PPARgamma (unknown origin) assessed as kinetic dissociation constant by SPR assay
[9] = molecular target: T6, Peroxisome proliferator-activated receptor alpha (Homo sapiens); experiment: Agonist activity at PPARalpha in human HepG2 cells assessed as increase in CPT1 mRNA level at 1 uM after 24 hrs by RT-PCR method; format: cell-based; outline: as §2

| Compound | Activity [1] | Kd [2] | Activity (HEK-293T) | Activity [3] | Kd [4] | EC50 [5] | Activity [6] | Activity [7] | Kd [8] | Activity [9] |
| --- | --- | --- | --- | --- | --- | --- | --- | --- | --- | --- |
| C[C@@H](Oc1ccc(Cc2ccc(OCc3coc(-c4ccccc4)n3)cc2)cc1)C(=O)O | inactive | Not Active | Non-Toxic | Active | 0.025 s⁻¹ | 280 nM | Active | Active | 0.095 s⁻¹ | Active |
| C[C@H](Oc1ccc(Cc2ccc(OCc3coc(-c4ccccc4)n3)cc2)cc1)C(=O)O | inactive | Not Active | Non-Toxic | Active | 0.016 s⁻¹ | 300 nM | Active | Active | 0.099 s⁻¹ | Active |
